Measured values reported in ChEMBL document CHEMBL1145889, “Potent and selective inhibitors of platelet-derived growth factor receptor phosphorylation. 3. Replacement of quinazoline moiety and improvement of metabolic polymorphism of 4-[4-(N-substituted (thio)carbamoyl)-1-piperazinyl]-6,7-dimethoxyquinazoline derivatives” (J Med Chem, 2003).

Columns and labels:
Format in all cases: ADME, organism-based
[1] = Volume of distribution at steady state was determined after administering 1 mg/kg of compound intravenously in rat no.2 belonging to phenotype EM (extensive metabolizer); set-up: dose 1 mg/kg, route intravenous; conditions: in vivo, iv, read-out: Vdss
Outline: (§1)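 Male Sprague–Dawley rats (nos. 1–4) were dosed intravenously at 1 mg/kg. Plasma drug concentration was measured by HPLC. Parameters were derived by model-independent analysis. Rats were classed as extensive or poor metabolizers from their plasma profiles.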

[2] = Mean residence time of intravenously administered compound (1 mg/kg) in rat no.1 belonging to phenotype EM (extensive metabolizer); conditions: in vivo, iv; outline: as §1
[3] = Maximum time of retention of orally administered compound (30 mg/kg) in rat no.7 belonging to phenotype PM (poor metabolizer); conditions: in vivo, po
Outline: (§2)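 Male Sprague–Dawley rats (nos. 5–7) were given 30 mg/kg orally. Plasma concentration was determined by HPLC. Tmax, T1/2, MRT, Cmax and AUC came from model-independent analysis. Extensive and poor metabolizers were assigned from the concentration–time profiles.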

[4] = Mean residence time after oral administration of 30 mg/kg of compound in rat no.5 belonging to phenotype PM (poor metabolizer); set-up: dose 30 mg/kg, route oral; conditions: in vivo; outline: as §2
[5] = Mean residence time of intravenously administered compound (1 mg/kg) in rat no.4 belonging to phenotype PM (poor metabolizer); conditions: in vivo, iv; outline: as §1
[6] = Half-life period of intravenously administered compound (1 mg/kg) in rat no.2 belonging to phenotype EM (extensive metabolizer); conditions: in vivo, iv, read-out: T1/2 beta (converted); outline: as §1
[7] = Maximum plasma concentration was determined after administering 30 mg/kg of compound orally n rat no.7 belonging to phenotype PM (poor metabolizer); set-up: dose 30 mg/kg, route oral; conditions: po; outline: as §2
[8] = Volume of distribution at steady state was determined after administering 1 mg/kg of compound intravenously in rat no.1 belonging to phenotype EM (extensive metabolizer); set-up: dose 1 mg/kg, route intravenous; conditions: in vivo, iv, read-out: Vdss; outline: as §1
[9] = Plasma clearance was determined after administering 1 mg/kg of compound intravenously in rat no.3 belonging to phenotype EM (extensive metabolizer); set-up: dose 1 mg/kg, route intravenous; conditions: iv; outline: as §1
[10] = Mean residence time of intravenously administered compound (1 mg/kg) in rat no.3 belonging to phenotype EM (extensive metabolizer); conditions: in vivo, iv; outline: as §1
[11] = Pharmacokinetic parameter (AUC) was determined after administering 30 mg/kg of compound orally in rat no.5 belonging to phenotype PM (poor metabolizer); set-up: dose 30 mg/kg, route oral; conditions: in vivo, po; outline: as §2
[12] = Half-life period of intravenously administered compound (1 mg/kg) in rat no.1 belonging to phenotype EM (extensive metabolizer); conditions: in vivo, iv, read-out: T1/2 beta (converted); outline: as §1
[13] = Maximum plasma concentration was determined after administering 30 mg/kg of compound orally in rat no.6 belonging to phenotype EM (extensive metabolizer); set-up: dose 30 mg/kg, route oral; conditions: po; outline: as §2
[14] = Maximum time of retention of orally administered compound (30 mg/kg) in rat no.6 belonging to phenotype EM (extensive metabolizer); conditions: in vivo, po; outline: as §2
[15] = Maximum time of retention of orally administered compound (30 mg/kg) in rat no.5 belonging to phenotype PM (poor metabolizer); conditions: in vivo, po; outline: as §2
[16] = Mean residence time after oral administration of 30 mg/kg of compound in rat no.7 belonging to phenotype PM (poor metabolizer); set-up: dose 30 mg/kg, route oral; conditions: in vivo; outline: as §2
[17] = Half-life period of orally administered compound (30 mg/kg) in rat no.5 belonging to phenotype PM (poor metabolizer); conditions: in vivo, po; outline: as §2
[18] = Volume of distribution at steady state was determined after administering 1 mg/kg of compound intravenously in rat no.3 belonging to phenotype EM (extensive metabolizer); set-up: dose 1 mg/kg, route intravenous; conditions: in vivo, iv, read-out: Vdss; outline: as §1
[19] = Half-life period of orally administered compound (30 mg/kg) in rat no.7 belonging to phenotype PM (poor metabolizer); conditions: in vivo, po; outline: as §2
[20] = Pharmacokinetic parameter (AUC) was determined after administering 30 mg/kg of compound orally in rat no.7 belonging to phenotype PM (poor metabolizer); set-up: dose 30 mg/kg, route oral; conditions: in vivo, po; outline: as §2
[21] = Plasma clearance was determined after administering 1 mg/kg of compound intravenously in rat no.4 belonging to phenotype PM (poor metabolizer); set-up: dose 1 mg/kg, route intravenous; conditions: iv; outline: as §1
[22] = Pharmacokinetic parameter (AUC) was determined after administering 30 mg/kg of compound orally in rat no.6 belonging to phenotype EM (extensive metabolizer); set-up: dose 30 mg/kg, route oral; conditions: in vivo, po; outline: as §2
[23] = Mean residence time of intravenously administered compound (1 mg/kg) in rat no.2 belonging to phenotype EM (extensive metabolizer); conditions: in vivo, iv; outline: as §1
[24] = Maximum plasma concentration was determined after administering 30 mg/kg of compound orally in rat no.5 belonging to phenotype PM (poor metabolizer); set-up: dose 30 mg/kg, route oral; conditions: po; outline: as §2
[25] = Plasma clearance was determined after administering 1 mg/kg of compound intravenously in rat no.1 belonging to phenotype EM (extensive metabolizer); set-up: dose 1 mg/kg, route intravenous; conditions: iv; outline: as §1
[26] = Pharmacokinetic parameter (AUC) was determined after administering 1 mg/kg of compound intravenously in rat no.3 belonging to phenotype EM (extensive metabolizer); set-up: dose 1 mg/kg, route intravenous; conditions: in vivo, iv; outline: as §1
[27] = Pharmacokinetic parameter (AUC) was determined after administering 1 mg/kg of compound intravenously in rat no.1 belonging to phenotype EM (extensive metabolizer); set-up: dose 1 mg/kg, route intravenous; conditions: in vivo, iv; outline: as §1
[28] = Mean residence time after oral administration of 30 mg/kg of compound in rat no.6 belonging to phenotype EM (extensive metabolizer); set-up: dose 30 mg/kg, route oral; conditions: in vivo; outline: as §2
[29] = Half-life period of intravenously administered compound (1 mg/kg) in rat no.3 belonging to phenotype EM (extensive metabolizer); conditions: in vivo, iv, read-out: T1/2 beta (converted); outline: as §1
[30] = Volume of distribution at steady state was determined after administering 1 mg/kg of compound intravenously in rat no.4 belonging to phenotype PM (poor metabolizer); set-up: dose 1 mg/kg, route intravenous; conditions: in vivo, iv, read-out: Vdss; outline: as §1
[31] = Plasma clearance was determined after administering 1 mg/kg of compound intravenously in rat no.2 belonging to phenotype EM (extensive metabolizer); set-up: dose 1 mg/kg, route intravenous; conditions: iv; outline: as §1
[32] = Half-life period of orally administered compound (30 mg/kg) in rat no.6 belonging to phenotype EM (extensive metabolizer); conditions: in vivo, po; outline: as §2
[33] = Pharmacokinetic parameter (AUC) was determined after administering 1 mg/kg of compound intravenously in rat no.4 belonging to phenotype PM (poor metabolizer); set-up: dose 1 mg/kg, route intravenous; conditions: in vivo, iv; outline: as §1
[34] = Half-life period of intravenously administered compound (1 mg/kg) in rat no.4 belonging to phenotype PM (poor metabolizer); conditions: in vivo, iv, read-out: T1/2 beta (converted); outline: as §1
[35] = Half-life period of intravenously administered compound (1 mg/kg) in rat no.11 belonging to the phenotype […] (poor metaboliser); conditions: in vivo, iv
Outline: (§3)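 Male Sprague–Dawley rats (n = 4) were first phenotyped by a 3 mg/kg oral dose. Plasma taken at 30 min was run on HPLC, and a metabolite peak present marked EM, absent marked PM. After a 1-week washout, each phenotype (n = 2) received 1 mg/kg intravenously. Plasma concentration was determined by HPLC.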

[36] = Plasma clearance was determined after administering 1 mg/kg of compound intravenously in rat no.10 belonging to the phenotype […] (poor metaboliser); set-up: dose 1 mg/kg, route intravenous; conditions: iv; outline: as §3
[37] = Half-life period of intravenously administered compound (1 mg/kg) in rat no.9 belonging to the phenotype EM (extensive metaboliser); conditions: in vivo, iv; outline: as §3
[38] = Half-life period of intravenously administered compound (1 mg/kg) in rat no.8 belonging to the phenotype EM (extensive metaboliser); conditions: in vivo, iv; outline: as §3
[39] = Pharmacokinetic parameter (AUC) was determined after administering 1 mg/kg of compound intravenously in rat no.11 belonging to the phenotype […] (poor metaboliser); set-up: dose 1 mg/kg, route intravenous; conditions: in vivo, iv; outline: as §3
[40] = Volume of distribution at steady state was determined after administering 1 mg/kg of compound intravenously in rat no.8 belonging to the phenotype EM (extensive metaboliser); set-up: dose 1 mg/kg, route intravenous; conditions: in vivo, iv, read-out: Vdss; outline: as §3
[41] = Plasma clearance was determined after administering 1 mg/kg of compound intravenously in rat no.8 belonging to the phenotype EM (extensive metaboliser); set-up: dose 1 mg/kg, route intravenous; conditions: iv; outline: as §3
[42] = Volume of distribution at steady state was determined after administering 1 mg/kg of compound intravenously in rat no.10 belonging to the phenotype […] (poor metaboliser); set-up: dose 1 mg/kg, route intravenous; conditions: in vivo, iv, read-out: Vdss; outline: as §3
[43] = Pharmacokinetic parameter (AUC) was determined after administering 1 mg/kg of compound intravenously in rat no.10 belonging to the phenotype […] (poor metaboliser); set-up: dose 1 mg/kg, route intravenous; conditions: in vivo, iv; outline: as §3
[44] = Plasma clearance was determined after administering 1 mg/kg of compound intravenously in rat no.11 belonging to the phenotype […] (poor metaboliser); set-up: dose 1 mg/kg, route intravenous; conditions: iv; outline: as §3
[45] = Volume of distribution at steady state was determined after administering 1 mg/kg of compound intravenously in rat no.11 belonging to the phenotype EM (poor metaboliser); set-up: dose 1 mg/kg, route intravenous; conditions: in vivo, iv, read-out: Vdss; outline: as §3
[46] = Half-life period of intravenously administered compound (1 mg/kg) in rat no.10 belonging to the phenotype […] (poor metaboliser); conditions: in vivo, iv; outline: as §3
[47] = Volume of distribution at steady state was determined after administering 1 mg/kg of compound intravenously in rat no.9 belonging to the phenotype EM (extensive metaboliser); set-up: dose 1 mg/kg, route intravenous; conditions: in vivo, iv, read-out: Vdss; outline: as §3
[48] = Pharmacokinetic parameter (AUC) was determined after administering 1 mg/kg of compound intravenously in rat no.9 belonging to the phenotype EM (extensive metaboliser); set-up: dose 1 mg/kg, route intravenous; conditions: in vivo, iv; outline: as §3
[49] = Plasma clearance was determined after administering 1 mg/kg of compound intravenously in rat no.9 belonging to the phenotype EM (extensive metaboliser); set-up: dose 1 mg/kg, route intravenous; conditions: iv; outline: as §3
[50] = Pharmacokinetic parameter (AUC) was determined after administering 1 mg/kg of compound intravenously in rat no.8 belonging to the phenotype EM (extensive metaboliser); set-up: dose 1 mg/kg, route intravenous; conditions: in vivo, iv; outline: as §3
[51] = read-out: T1/2 alpha (converted)
[52] = read-out: T1/2 beta (converted)

COc1cc2ncnc(N3CCN(C(=O)Nc4ccc(C#N)cc4)CC3)c2cc1OC
Vd [1]: 0.16 L/kg
MRT [2]: 39 min
Tmax [3]: 120 min
MRT [4]: 514 min
MRT [5]: 252 min
half-life [6]: 27 min
Cmax [7]: 35.2 µg/mL
Vd [8]: 0.22 L/kg
clearance [9]: 0.413 L/h/kg
MRT [10]: 21 min
AUC [11]: 815 µg·h/mL
half-life [12]: 58.2 min
Cmax [13]: 5.22 µg/mL
Tmax [14]: 120 min
Tmax [15]: 480 min
MRT [16]: 382 min
half-life [17]: 315 min
Vd [18]: 0.15 L/kg
half-life [19]: 204 min
AUC [20]: 455 µg·h/mL
clearance [21]: 0.0424 L/h/kg
AUC [22]: 26.3 µg·h/mL
MRT [23]: 23.4 min
Cmax [24]: 50.7 µg/mL
clearance [25]: 0.349 L/h/kg
AUC [26]: 2.42 µg·h/mL
AUC [27]: 2.87 µg·h/mL
MRT [28]: 235 min
half-life [29]: 23.4 min
Vd [30]: 0.18 L/kg
clearance [31]: 0.404 L/h/kg
half-life [32]: 152 min
AUC [33]: 23.6 µg·h/mL
half-life [34]: 186 min

COCCOc1cc2c(N3CCN(C(=O)Nc4ccc(C#N)cc4)CC3)ncnc2cc1OC
half-life [35, 51]: 3.58 min
half-life [35, 52]: 13.1 min
clearance [36]: 0.784 L/h/kg
half-life [37, 51]: 2.99 min
half-life [37, 52]: 15.7 min
half-life [38, 51]: 2.69 min
half-life [38, 52]: 13.8 min
AUC [39]: 0.95 µg·h/mL
Vd [40]: 0.215 L/kg
clearance [41]: 0.866 L/h/kg
Vd [42]: 0.232 L/kg
AUC [43]: 1.28 µg·h/mL
clearance [44]: 1.05 L/h/kg
Vd [45]: 0.286 L/kg
half-life [46, 51]: 1.9 min
half-life [46, 52]: 15.5 min
Vd [47]: 0.252 L/kg
AUC [48]: 1.26 µg·h/mL
clearance [49]: 0.791 L/h/kg
AUC [50]: 1.16 µg·h/mL
